This is an account of results in ChEMBL document CHEMBL1141414, “Inhibitors of bacterial cystathionine beta-lyase: leads for new antimicrobial agents and probes of enzyme structure and function” (J Med Chem, 2007).

≈ marks a conversion by molar mass, not a printed value. A value given as a limit tells only on which side of the number the result lay.

In assay [1] the target is T1, Cystathionine beta-lyase MetC (Escherichia coli K-12, UniProt P06721).
T1 sequence (P06721 whole entry): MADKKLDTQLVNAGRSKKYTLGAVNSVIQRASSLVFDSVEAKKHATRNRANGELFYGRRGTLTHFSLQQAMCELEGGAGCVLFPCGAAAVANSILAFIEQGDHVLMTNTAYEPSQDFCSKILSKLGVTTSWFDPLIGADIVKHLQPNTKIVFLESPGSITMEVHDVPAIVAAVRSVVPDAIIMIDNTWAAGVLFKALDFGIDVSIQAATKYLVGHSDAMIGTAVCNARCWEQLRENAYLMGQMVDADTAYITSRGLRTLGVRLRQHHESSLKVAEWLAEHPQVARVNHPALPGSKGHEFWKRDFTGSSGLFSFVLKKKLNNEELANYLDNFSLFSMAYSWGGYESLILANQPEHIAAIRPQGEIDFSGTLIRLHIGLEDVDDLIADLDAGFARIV
Description: Inhibition of Escherichia coli CBL. The gist of the method: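 Purified E. coli CBL (24 nM) in 50 mM TAPS pH 8.5 with 1 mM DTNB, preincubated 10 min at room temperature with inhibitor in DMSO (5% final). Reaction started with 100 µM cystathionine; homocysteine formation followed at 412 nm for 4 min, rate taken from 30-200 s slope. IC50 fitted as a four-parameter logistic from 12 concentrations, triplicate.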

For another assay, the system named is Candida albicans. Nature of the assay: Antifungal activity against Candida albicans ATCC 90028. In kind it is functional.
Assay [2] relates to Escherichia coli. Nature of the assay: Antibacterial activity against Escherichia coli ATCC 25922 in presence of methionine. In kind it is functional.
Assay [3] deals with Escherichia coli. Nature of the assay: Antibacterial activity against Escherichia coli ATCC 25922 in absence of methionine. Type of assay: functional.

`Cc1ccc2nc(-c3ccc(NC(=O)Nc4ccc(Cl)cc4)cc3)sc2c1` yielded an IC50 in assay [1] of 16 µM. Further, the MIC with Candida albicans, in the assay with Escherichia coli [2] and with Escherichia coli [3] was greater than 128 µg/mL in each case.
As for `Cc1ccccc1NC(=O)C(C(F)(F)F)C(F)(F)F`, the IC50 in assay [1] was 0.28 µM. Also, the values for the MIC against Candida albicans, with Escherichia coli [2] and against Escherichia coli [3] were 16 µg/mL (≈ 56.1 µM), 64 µg/mL and 32 µg/mL (≈ 112 µM), respectively.
For `Cc1ccc2nc(-c3ccc(NC(=O)c4ccc(Cl)cc4)cc3)sc2c1` the same measures were 200 µM, greater than 128 µg/mL, greater than 128 µg/mL and greater than 128 µg/mL.
The like results for `NNC(=O)CNC(=O)c1ccccc1[N+](=O)[O-]` were, in that order, 4.5 µM, 128 µg/mL (≈ 537 µM), 16 µg/mL and 16 µg/mL (≈ 67.2 µM).
With `NNC(=O)CNC(=O)c1ccccc1C(F)(F)F`, it took 0.079 µM to reach half-maximal inhibition in assay [1] (IC50). In addition, the MIC in the assay on Candida albicans, in the assay on Escherichia coli [2] and in the assay with Escherichia coli [3] was greater than 128 µg/mL in each case.
Turning to `NNC(=O)CNC(=O)c1cccc(C(F)(F)F)c1`, the IC50 in assay [1] was 37 µM. For the same molecule, the MIC in the assay on Candida albicans, in the assay on Escherichia coli [2] and against Escherichia coli [3] was greater than 128 µg/mL in each case.
On to `NNC(=O)CNC(=O)c1ccc(C(F)(F)F)cc1`, for which inhibition in assay [1] was half-maximal at 15 µM (IC50). Moreover, the minimum inhibitory concentration (MIC) is greater than 128 µg/mL against Candida albicans, 128 µg/mL with Escherichia coli [2] and 128 µg/mL (≈ 490 µM) with Escherichia coli [3].
Molecule `NNS(=O)(=O)c1cccc2c(N)cccc12` showed an IC50 in assay [1] of 6 µM.
In assay [1], `NNC(=O)CNC(=O)c1ccc([N+](=O)[O-])cc1` displayed an IC50 of 25 µM. Moreover, the figures for the MIC against Candida albicans, with Escherichia coli [2] and with Escherichia coli [3] were greater than 128 µg/mL, 64 µg/mL and 32 µg/mL (≈ 134 µM), respectively.
Turning to `NNC(=O)CNC(=O)c1cc([N+](=O)[O-])cc([N+](=O)[O-])c1`, in assay [1], the IC50 turned out to be 5.9 µM. The MIC was greater than 128 µg/mL in the assay with Candida albicans, 128 µg/mL with Escherichia coli [2] and 128 µg/mL (≈ 452 µM) against Escherichia coli [3].
In assay [1], `O=C(OCc1ccccc1Br)c1cc([N+](=O)[O-])cc2c1-c1ccc([N+](=O)[O-])cc1/C2=N/O` had an IC50 of 0.53 µM. For the same molecule, the MIC was greater than 128 µg/mL against Candida albicans, 64 µg/mL in the assay on Escherichia coli [2] and 64 µg/mL (≈ 128 µM) against Escherichia coli [3].
On to `Cc1ccc(S(=O)(=O)NN)cc1`, for which, in assay [1], the IC50 came out at 2.2 µM. The MIC against Candida albicans amounted to 128 µg/mL (≈ 687 µM); in the assay with Escherichia coli [2], 64 µg/mL; against Escherichia coli [3] it was 32 µg/mL (≈ 172 µM).
The molecule `NNS(=O)(=O)c1ccc(-c2ccccn2)s1` yielded an IC50 in assay [1] of 3.4 µM. For the same molecule, the MIC is greater than 128 µg/mL in the assay on Candida albicans, 32 µg/mL in the assay on Escherichia coli [2] and 32 µg/mL (≈ 125 µM) in the assay on Escherichia coli [3].
The molecule `NNS(=O)(=O)c1ccc(Cl)c(Cl)c1` displayed an IC50 in assay [1] of 1.8 µM.
In assay [1], `COc1c(F)c(F)cc(C(=O)NCC(=O)NN)c1F` came in with an IC50 of 0.65 µM. Also, the MIC in the assay on Candida albicans, with Escherichia coli [2] and with Escherichia coli [3] was greater than 128 µg/mL throughout.
`NNC(=O)CNC(=O)c1cc2ccccc2cc1N`: the IC50 in assay [1] was determined as 560 µM. Besides, the MIC with Candida albicans, with Escherichia coli [2] and against Escherichia coli [3] was greater than 128 µg/mL in each case.
In assay [1], `NNC(=O)CNC(=O)c1cc(N)cc(N)c1` showed an IC50 of 82 µM. Moreover, the MIC is greater than 128 µg/mL with Candida albicans, 128 µg/mL with Escherichia coli [2] and 128 µg/mL (≈ 573 µM) in the assay with Escherichia coli [3].
In turn, `O=C(CSc1nccc(-c2cccs2)n1)c1cc(-c2ccc(Cl)c(Cl)c2)no1` displayed an IC50 in assay [1] of 2.7 µM. Also, the MIC against Candida albicans, in the assay on Escherichia coli [2] and with Escherichia coli [3] was greater than 128 µg/mL throughout.
`COc1cccc(OC)c1C(=O)NCC(=O)NN`: in assay [1], the IC50 was determined as 60 µM. The MIC with Candida albicans, in the assay on Escherichia coli [2] and in the assay with Escherichia coli [3] was greater than 128 µg/mL each time.
As to `N#CC(C#N)=C1c2cc(S(=O)(=O)Oc3ccccc3)cc([N+](=O)[O-])c2-c2c1cc(S(=O)(=O)Oc1ccccc1)cc2[N+](=O)[O-]`, half-maximal inhibition in assay [1] (IC50) required 9 µM.
The molecule `CC(=O)NCc1ccc(S(=O)(=O)NN)cc1` gave an IC50 in assay [1] of 34 µM. In addition, the MIC against Candida albicans is greater than 128 µg/mL; in the assay with Escherichia coli [2] it was 64 µg/mL; against Escherichia coli [3], 64 µg/mL (≈ 263 µM).
In the case of `NNC(=O)CNC(=O)Cc1cccc2ccccc12`, in assay [1], 500 µM corresponded to half-maximal inhibition (IC50).
With `NNS(=O)(=O)c1ccc(Cl)s1`, in assay [1], the IC50 is 6.9 µM.
